Source: PMC6853148 (Clinical and Translational Science, 2019)
Read-outs that look alike come from different tables or passages of the source.

Tests used:
[1] = test system: B cells; conditions: patients with rheumatoid arthritis; cited from earlier work
[2] = test system: breast cancer resistance protein; conditions: cited from earlier work
[3] = test system: B‐lymphocytes; assay type: in vivo, healthy female subjects; conditions: for time for B‐lymphocytes to recover to 90% of baseline levels: average
Outline: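 B-lymphocytes counted at baseline and after dosing. Individual post hoc PK estimates were fixed, then a Friberg-type semimechanistic model was fitted with a linear drug effect. It has a proliferation compartment, sequential transit compartments, a circulating pool, and feedback (baseline/current count, exponent γ). Baseline was the median predose count, with IIV. Log-transformed counts were fitted with additive residual error and checked by goodness-of-fit plots. Simulations covered single doses.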

[4] = test system: P‐glycoprotein; conditions: cited from earlier work
[5] = Population PK model of venetoclax in healthy subjects; assay type: in vivo, healthy female subjects
Outline: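 Pooled data from 203 healthy women (21–65 y, BMI 18.6–30.1 kg/m2) given oral doses of 10–400 mg, 1–4 times with ≥7-day washout, after a 10-h fast or within 30 min of a low/moderate/high-fat breakfast. Serial plasma sampling up to 96 h; assayed by liquid–liquid extraction LC-MS/MS. Two-compartment nonlinear mixed-effects model with lagged first-order absorption, exponential IIV on CL/F, Vc/F and F, and combined residual error. Covariates kept by backward elimination (P < 0.01); low-fat meal as reference.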

[6] = cited from earlier work
[7] = test system: CYP3A; conditions: cited from earlier work
[8] = 4‐week dog studies, male; no reference given; cited from earlier work
[9] = model simulation, 200 mg single dose
[10] = covariate effect on bio-availability relative to low-fat meal

Question: Which “time of reduction in B cells from circulation postinfusion” value [1] does the source give for rituximab here?
Answer: 1–28 weeks

Question: For `CC1(C)CCC(CN2CCN(c3ccc(C(=O)NS(=O)(=O)c4ccc(NCC5CCOCC5)c([N+](=O)[O-])c4)c(Oc4cnc5[nH]ccc5c4)c3)CC2)=C(c2ccc(Cl)cc2)C1` [venetoclax, Venetoclax], which “breast cancer resistance protein transporter substrate” value [2] is on record?
Answer: substrate

Question: And the “B‐cell count recovered to 90% of baseline” value ([3]; even at the 400 mg dose)?
Answer: ≤ 2 months

Question: What about the “Slope of drug effect” value ([3]; linear drug effect on B-lymphocytes, PD model parameter estimate) of the same compound?
Answer: 20.9

Question: And the “decrease in B‐lymphocytes” value [3, 9]?
Answer: 24% (15–35%)

Question: What about the “time for B‐lymphocytes to recover to 90% of baseline levels” value [3, 9] of the same compound?
Answer: 48 (21–64) days

Question: What about the “time for B‐lymphocytes to recover to 90% of baseline levels” value ([3]; model simulation, 400 mg single dose) of the same compound?
Answer: 59 (30–66) days

Question: And the “recovery of B‐lymphocytes to 90% of baseline levels” value ([3]; model simulation, three 200 mg doses every week or every other week)?
Answer: ≤ 2 months

Question: And the “time for B‐cell count to rise back to baseline” value ([3]; simulations/observed data)?
Answer: 2–3 months

Question: What about the “P‐glycoprotein transporter substrate” value [4] of the same compound?
Answer: substrate

Question: What about the “Fasting on F1” value [5, 10] of the same compound?
Answer: 0.29

Question: And the “Moderate/high‐fat on F1” value [5, 10]?
Answer: 1.47

Question: What about the “Chinese on F1” value ([5]; covariate effect on bio-availability, Chinese ethnicity) of the same compound?
Answer: 1.53

Question: And the “Azithromycin on F1” value ([5]; covariate effect on bio-availability, coadministration of azithromycin)?
Answer: 0.65

Question: What about the “Rifampin on F1” value ([5]; covariate effect on bio-availability, coadministration of rifampin) of the same compound?
Answer: 4.91

Question: What about the “Low fat on F1” value ([5]; covariate effect on bio-availability, low-fat meal is the reference category) of the same compound?
Answer: 1

Question: What about the Vd ([5]; female, human, plasma, oral) of the same compound?
Answer: 99 L

Question: What about the “higher bioavailability with coadministration of rifampin” value ([5]; in vivo) of the same compound?
Answer: 391%

Question: What about the “higher clearance with coadministration of rifampin” value ([5]; in vivo) of the same compound?
Answer: 167%

Question: And the “lower bio‐availability with coadministration of azithromycin” value ([5]; in vivo)?
Answer: 35%

Question: What about the “Dose nonlinearity on F1” value ([5]; parameter Fixed, not estimated) of the same compound?
Answer: −0.178

Question: And the “ALAG, absorption lag time” value ([5]; population PK estimate)?
Answer: 0.04 days

Question: What about the “KA, absorption rate” value ([5]; population PK estimate) of the same compound?
Answer: 3.83 day⁻¹

Question: And the “CL/F, apparent clearance” value ([5]; population PK estimate, oral, healthy subjects)?
Answer: 449 L/day

Question: What about the “higher bio‐availability with a moderate/high‐fat meal” value ([5]; relative to a low‐fat meal) of the same compound?
Answer: 47%

Question: And the “lower bio‐availability under fasting conditions” value ([5]; relative to a low‐fat meal)?
Answer: 71%

Question: And the “increase of venetoclax exposures by food” value ([6]; compared with fasting conditions)?
Answer: threefold to fivefold

Question: What about the “mean terminal elimination half‐life” value ([6]; healthy subjects) of the same compound?
Answer: 17 h

Question: And the “mean terminal elimination half‐life” value ([6]; subjects with severe hepatic impairment)?
Answer: 35 h

Question: What about the metabolizing enzyme [7] of the same compound?
Answer: mainly metabolized by CYP3A

Question: And the toxicology finding [8]?
Answer: testicular toxicity (germ cell loss)
